The list is not random: actives were taken first. Their share in the collection is about 1.8%.
beta cell repl = inducers of MIN6 beta-cell proliferation, primary screen, ATP luminescence, uHTS; MIN6 cells proliferation, ATPlite luminescence, 48 h; cells starved in 0.2% serum; 100% = growth in 10% serum; proliferation, % at 10 µM; hit rate 0.29% among 330,000; AID 2380, 2010;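 active means compounds whose signal lies at least 3.5 SD above the mean of all wells on their plate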;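 further: 0% = DMSO-treated cells in low-serum medium and 100% = 10% serum control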
FLuc stim CS = FLuc activators, initial screening, artefact control for FLuc-dependent activation tests, biochemical, ATPlite luminescence; Luciferin 4-monooxygenase (Photinus pyralis), P08659; ATPlite luciferase biochemical, 10 min; 0 = ATP-free wells, 1 = DMSO control; activation factor at 10 µM; 200,000 tested, under 10 active; AID 1027, 2008;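 active means luciferase activation factor, scaled between plate controls, of at least 2 with compound at 10 µM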
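Assay system: Luciferase/luciferin detection reagent, cell-free biochemical luciferase assay / Also added: ATP substrate / Schedule: 10 min at ambient temperature / Measured by: luminescence measurement of luciferase light output / Benchmarks: low control with PBS replacing ATP, high control enzyme plus ATP without compound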
C8 TRAIL sens = viability loss with TRAIL in NB7+C8 cells, primary screen, TRAIL sensitizer project, cell-based, ATPlite luminescence. hit rate 1% among 360,000. inhibition (viability loss, TRAIL sensitization), % at 10 µM. AID 624354, 2012;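 active means compounds causing at least 50% loss of cell viability in the single-dose screen, relative to plate controls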
FLuc inh counter = firefly luciferase enzyme inhibitors, primary screen, artefact control for luciferase-based inhibitor screens, biochemical, luminescence, ATPLite; 10 min; inhibition, % at 10 µM; hit rate 1.5% among 200,000; AID 1006, 2008;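 active means inhibition above about 50% when tested at 10 µM, limit read from the data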
PPC-1+TRAIL kill = compounds killing PPC-1 cancer cells with TRAIL present, primary screen, TRAIL potentiator project, ATPLite luminescence, uHTS; PPC-1 cells + TRAIL, ATPLite viability luminescence; hit rate 0.41% among 220,000; cell killing (% activity), % at 4 µM or 5 µM;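 active means cell killing above 50% in the first pass at 4 µM, then a duplicate retest at 5 µM averaging 50% or more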;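 further: plate controls were cells with TRAIL plus DMSO for no effect and medium-only wells lacking cells for full effect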
hiPSC survival = enhancers of single-cell hiPSC survival, primary screen, ATPlite luminescence; 100% = ROCK inhibitor wells, 0% = DMSO; survival enhancement, % at 20 µM; hit rate 0.044% among 360,000; AID 602274, 2012; in the data active means survival enhancement above about 18%;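 further: cells exposed to compounds for 16 hours before the ATP read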
Numbers without * were called inactive; x = no result given.

SMILES	beta cell repl	FLuc stim CS	C8 TRAIL sens	FLuc inh counter	PPC-1+TRAIL kill	hiPSC survival
COc1cc(OC)cc(-c2cc3ccc(OC)cc3cn2)c1	-6.8	x	82.8*	x	x	-5.5
Cc1cc(C(=O)COC(=O)[C@H](C)NC(=O)c2ccco2)c(C)n1Cc1ccco1	-4.2	0.4	0.7	56.2*	14.5	0.1
NS(=O)(=O)c1c(Sc2ccccc2C(=O)O)ccc2ccccc12	0.5	x	4.4	x	x	-0.6
Cc1ccc(Nc2nc(CSc3nnc(-c4ccccc4C)n3C)cs2)cc1	-5.0	0.4	37.9	64.2*	22.9	-3.4
CCOc1cc(/C=N/Nc2nnc(C)n2N)ccc1O	-3.7	x	-2.6	x	x	1.2
CC(NC(=O)Cc1cccc(C(F)(F)F)c1)c1ccc(F)cc1 (centres undefined)	0.8	1.1	-16.6	-5.6	15.6	0.2
CC(C)Sc1cc(Cl)nc(NC(=O)Nc2ccccc2)n1	-3.7	x	90.5*	x	x	-0.5
Oc1cccc(NC(=S)Nc2cccnc2)c1	0.0	1	-9.7	-0.1	-1.5	1.0
COc1ccc(C(=O)N2[C@@H](C(C)C)COc3cc(Br)ccc3S2(=O)=O)cc1	x	x	2.5	x	x	1.9
Cc1cc(C(=O)COC(=O)C2=NNC(=O)CC2)c(C)n1-c1ccccc1	-0.4	0.4	-2.0	64.5*	44.9	0.4
CCOc1cc(CNCCc2ccc(S(N)(=O)=O)cc2)ccc1OCc1ccc(Cl)cc1	-4.0	1.1	72.8*	-5.7	27.2	-1.6
CC(C)C(=O)Nc1ccc2c(c1)nc(CCN1CCN(c3ccccn3)CC1)n2C	0.2	x	-11.0	x	x	-0.4
Cc1ccc(S(=O)(=O)N2CCCCC2)cc1NS(=O)(=O)c1ccccc1F	-0.9	x	0.0	x	x	2.9
COc1ccc(/C=C2/SC(=S)N(CCC(=O)O)C2=O)cc1	-2.0	0.7	3.3	34.1	12.8	7.2
COc1ccc(-c2cc(C(=O)c3c(N)n(C)c(=O)n(C)c3=O)c3ccccc3n2)cc1	-5.7	x	80.7*	x	77.1*	-1.0
N/C(=N\OC(=O)c1cccs1)c1cccc(Br)c1	-5.2	0.1	-10.2	87.2*	11.9	-0.7
O=C(COc1ncnc2ccccc12)c1ccc(Cl)cc1	-1.5	0.2	-3.4	80.2*	33.4	1.8
CC(C)(C)c1ccc(NC(=O)c2ccsc2)cc1	-3.6	x	69.3*	x	37.1	-0.7
COc1ccc(/C=C2/SC(=O)NC2=O)cc1	-3.9	0.5	19.3	54.5*	14.2	-0.7
CC(=O)Nc1ccc(-c2cn3ccsc3n2)cc1	-1.4	0.3	36.4	67.2*	33.6	-5.2
COc1ccc(-n2nc(C(=O)NCC(=O)N3CCN(c4ccccc4F)CC3)c3ccccc3c2=O)cc1OC	0.0	x	53.1*	x	x	-0.6
COc1cc(/C=N/N=C(N)N)ccc1OCc1ccc(Cl)cc1	-5.9	0.8	36.3	16.7	12.4	-4.2
COC(=O)CCC(=O)c1oc2ccc(OC)cc2c1N	-4.9	0.4	16.7	56.0*	17.2	-0.6
CCCCCCCC[n+]1cccc2c3ccccc3ccc21	-6.9	1.1	59.4*	-6.9	44.4	-4.8
O=C(O)c1cc(-c2ccc3c(c2)OCO3)nc2ccc(Br)cc12	-4.4	0.3	19.5	71.9*	26.8	2.0
C=CCN(C(=O)CCC(=O)Nc1cc(C)on1)C(C(=O)NC1CCCC1)c1ccc(C)cc1 (centres undefined)	1.3	x	-1.3	x	x	-0.4
Brc1cc2c(cc1C1OCCCO1)OCO2	x	x	-20.4	x	x	3.3
Cc1ccc(-c2cc(NC(=O)CCl)n(-c3ccccc3)n2)cc1	-3.0	1	44.9	1.2	36.5	-2.8
CC(=O)c1sc2nc(-c3ccc(C)cc3)c3c(c2c1N)CCCC3	-4.9	1.1	-37.6	-7.3	16.9	-1.2
